Sampled rows, rich in hits. Any-hit rate of the full collection: about 0.89%.
PG9 Ab binder – binders of HIV-1 gp120 antibody PG9, primary screen, biochemical, TR-FRET; TR-FRET gp120-PG9 antibody binding; inhibition, % at 6.7 µM; 360,000 compounds, 0.43% hits; in the data active = inhibition above about 8.5%
Arr AP2 block – inhibitors of beta-arrestin/AP2 binding, primary screen, biochemical, GPCR trafficking, flow cytometry. inhibition, % at 10 µM. 340,000 compounds, 0.31% hits. FITC-arrestin peptide / GST-AP2 beads; AP2 beta2 appendage carries R879A mutation;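 active = inhibition above a set limit, near 3 SD of compounds lacking own fluorescence, cut at about 54% in these data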
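Assay system: GST-AP2 R879A bound to glutathione beads, E. coli-expressed; Medium: PBS with 0.05% Tween 20 and 0.1% BSA; Also added: fluorescein-tagged arrestin peptide at 50 nM final; Timing: 12 min plus 1 h, RT; Measured by: flow cytometry, FL1 (488/535 nm); Evaluation: percent drop in bead-associated FITC signal.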
hiPSC survival – enhancers of single-cell hiPSC survival, primary screen, ATPlite luminescence; 100% = ROCK inhibitor wells, 0% = DMSO; survival enhancement, % at 20 µM; 360,000 compounds, 0.044% hits; in the data active = survival enhancement above about 18%;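 note: cells exposed to compounds for 16 hours before the ATP read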
ABCB6 inh 2 – ABCB6 transporter inhibitors, primary screen, K562-ABCB6 cells, flow cytometry, MLPCN library. ATP-binding cassette sub-family B member 6 (Homo sapiens), Q9NP58. 360,000 compounds, 0.19% hits. K562-ABCB6 porphyrin accumulation, 1 h; stronger effect = lower value. fluorescence ratio to DMSO, % at 10 µM. AID 602162, 2011;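 active = fluorescence ratio to DMSO below 75%, the collection mean minus 3 SD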;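 note: signal is porphyrin accumulated inside mitochondria; lower ratio means ABCB6 inhibition with less porphyrin fluorescence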
Target sequence (Q9NP58 whole entry, looked up): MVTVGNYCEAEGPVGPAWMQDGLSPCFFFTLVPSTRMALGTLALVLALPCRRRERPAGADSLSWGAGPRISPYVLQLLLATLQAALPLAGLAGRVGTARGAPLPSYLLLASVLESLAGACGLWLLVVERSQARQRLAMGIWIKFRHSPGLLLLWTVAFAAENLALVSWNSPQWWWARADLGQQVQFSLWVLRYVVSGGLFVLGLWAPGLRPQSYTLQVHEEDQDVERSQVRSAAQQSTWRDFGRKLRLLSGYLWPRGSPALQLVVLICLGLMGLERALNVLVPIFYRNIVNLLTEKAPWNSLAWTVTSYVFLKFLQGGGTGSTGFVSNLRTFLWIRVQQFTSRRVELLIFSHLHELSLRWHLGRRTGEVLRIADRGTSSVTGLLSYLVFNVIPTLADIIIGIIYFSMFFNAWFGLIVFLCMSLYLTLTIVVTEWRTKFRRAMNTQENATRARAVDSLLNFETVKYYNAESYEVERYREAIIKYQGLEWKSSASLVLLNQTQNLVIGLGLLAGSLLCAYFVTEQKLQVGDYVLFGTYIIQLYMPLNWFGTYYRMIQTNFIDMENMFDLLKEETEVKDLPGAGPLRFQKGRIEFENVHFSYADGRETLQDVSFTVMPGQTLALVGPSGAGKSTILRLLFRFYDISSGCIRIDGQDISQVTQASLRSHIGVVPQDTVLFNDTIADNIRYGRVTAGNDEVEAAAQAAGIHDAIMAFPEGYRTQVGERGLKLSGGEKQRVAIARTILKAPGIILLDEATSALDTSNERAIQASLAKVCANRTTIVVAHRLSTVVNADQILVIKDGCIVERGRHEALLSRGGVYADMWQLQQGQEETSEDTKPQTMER
PG9 bind confirm – binders of anti-gp120 antibody PG9, confirmation, biochemical, TR-FRET; TR-FRET PG9 antibody binding; inhibition, % at 6.7 µM; 1,500 compounds, 90% hits; shares compounds with PG9 Ab binder; in the data active = inhibition above about 9%
PGV04 counter – binders of control antibody PGV04, counter-screen for PG9 antibody binder project, biochemical, TR-FRET, distinct HIV envelope site. TR-FRET PGV04 antibody-gp120 binding. shares compounds with PG9 Ab binder. 1,500 compounds, 95% hits. AID 651604, 2012. inhibition, % at 6.7 µM; in the data active = inhibition above about 9.5%
Each line names hits and unclear results; the compound was inactive in the other large screens (follow-up assays come after a bar, where shown).

Cn1c(SCC(=O)N2CCc3ccccc32)nnc1-c1ccc(S(=O)(=O)N2CCCC2)cc1	PG9 Ab binder 9.5 | PG9 bind confirm 17.4 | PGV04 counter 25.4
Cc1ccccc1Cn1c(=O)n(CCCC(=O)NCc2ccco2)c(=O)c2sccc21	none
CCOC(=O)/C=C/C(=O)OCc1csc(CC(=O)Nc2ccccc2C)n1	none
COc1ccc(C(=O)NCC2CCN(C(=O)C(=O)c3cc4ccccc4o3)CC2)cc1	none (no result: Arr AP2 block, hiPSC survival, ABCB6 inh 2)
CCCCNc1nc2c(S(=O)(=O)c3ccccc3)nnn2c2ccccc12	PG9 Ab binder 29 | PG9 bind confirm 58 | PGV04 counter 75
NC(=O)[C@@H]1CCCN1C(=O)[C@@H](Cc1ccccc1)NC(=O)[C@H]1O[C@@H](n2ccc(=O)[nH]c2=O)[C@H](O)[C@@H]1O	none (no result: Arr AP2 block, hiPSC survival, ABCB6 inh 2)
COc1ccc2c(C)cc(SCC(=O)Nc3ncc(Cl)cc3Cl)nc2c1	PG9 Ab binder 14.3 | PG9 bind confirm 37.0 | PGV04 counter 53.5
C[C@]12c3[nH]c4ccccc4c3CCN1C(=O)C(CC(=O)NCCCn1ccnc1)C[C@@H]2C(=O)N1CCOCC1 (stereo not given in full)	PG9 Ab binder 14.9 | PG9 bind confirm inactive | PGV04 counter 9.3
CCCCOc1ccc(-c2c(C(=O)Nc3ccccc3)c(C)[nH]c(=S)c2C#N)cc1	PG9 Ab binder 60.3 | PG9 bind confirm inactive | PGV04 counter inactive
CC1CCN(S(=O)(=O)c2ccc(NC(=O)CN3CCN(C)CC3)cc2)CC1	none
COC(=O)[C@]12C[C@H](CC(=O)NCc3ccc(C)o3)C(=O)N(Cc3ccccc3)C1=C[C@H](C(C)(C)C)O[C@@H]2C	none (no result: Arr AP2 block, hiPSC survival, ABCB6 inh 2)
CCCCC1=CC2=C(c3ccco3)C(=O)C(C)(OC(=O)c3ccc(OC)cc3)C(=O)C2=CN1CCN1CCOCC1 (stereo not given)	none (no result: PG9 Ab binder)
CC(C)(C)Cc1nnc(NS(=O)(=O)c2ccccc2)s1	PG9 Ab binder 9.0 | PG9 bind confirm 11.2 | PGV04 counter 17.2
COc1cccc(N2CCN(C(=O)CCCCCn3c(=S)[nH]c4cc5c(cc4c3=O)OCO5)CC2)c1	none
COc1cccc(C2C(C(=O)c3ccc(C)o3)=C(O)C(=O)N2c2cc(C)on2)c1 (stereo not given)	PG9 Ab binder 8.7 | PG9 bind confirm 17 | PGV04 counter 22
O=C(N/N=C/c1ccccn1)c1cc(-c2ccncc2)nc2ccccc12	PG9 Ab binder 15 (no result: Arr AP2 block) | PG9 bind confirm 19 | PGV04 counter 34
COc1ccc2oc(=N)c(C(=O)Nc3ccccc3)cc2c1	PG9 Ab binder 18 | PG9 bind confirm inactive | PGV04 counter 9.2
CN(C(=O)[C@@H](Cc1ccccc1)NC(=O)[C@H]1O[C@@H](n2ccc(=O)[nH]c2=O)[C@H](O)[C@@H]1O)C1CCCCC1	none (no result: Arr AP2 block, hiPSC survival, ABCB6 inh 2)
CCOC(=O)[C@@H]1CSCCS(=O)(=O)N1C(=O)[C@H](CC(C)C)NC(=O)OC(C)(C)C	none (no result: Arr AP2 block, hiPSC survival, ABCB6 inh 2)
O=C(NCc1cccnc1)c1ccccc1NS(=O)(=O)c1ccccc1	PG9 Ab binder 11 | PG9 bind confirm 9.5 | PGV04 counter 19
COC(=O)c1cc(Cl)c(NC(=O)c2cc3ccccc3o2)cc1OC	PG9 Ab binder 8.7 | PG9 bind confirm inactive | PGV04 counter 38.0
CC(C)C[C@H]1COc2cccc(NCCO)c2S(=O)(=O)N1	none (no result: Arr AP2 block, hiPSC survival, ABCB6 inh 2)
COc1ccc(/C(O)=C2/C(=O)C(=O)N(CCN(C)C)C2c2ccc(F)cc2)cc1Cl (stereo not given)	PG9 Ab binder 9.5 | PG9 bind confirm 20 | PGV04 counter 23
C[C@@H]1CN(c2ccc(N3CCN(C(=O)OC(C)(C)C)C[C@H]3C)cc2C#N)CCN1Cc1ccccc1	none (no result: Arr AP2 block, hiPSC survival, ABCB6 inh 2)
CCCCC1=CC2=C(c3ccco3)C(=O)C(C)(OC(=O)c3ccc(OC)cc3)C(=O)C2=CN1C1CC1 (stereo not given)	PG9 Ab binder 12 (no result: Arr AP2 block) | PG9 bind confirm 22 | PGV04 counter 29
COc1cc(C(=O)NCc2ccc(-c3nc4ccccc4s3)cc2)cc(OC)c1OC	PG9 Ab binder 10.2 | PG9 bind confirm 18.9 | PGV04 counter 29.0
O=C(CCn1nnc2ccccc21)Nc1nnc(COc2ccccc2F)s1	none
Cc1cc(NC(=O)CSc2cc(C)c3ccccc3n2)no1	PG9 Ab binder 13 | PG9 bind confirm 16 | PGV04 counter 42
FC(F)(F)c1ccccc1Cc1c(-c2ccco2)nc2c3ccccc3ccn12	none (no result: Arr AP2 block, hiPSC survival, ABCB6 inh 2)
O=C(Nc1nc2c(Cl)cccc2s1)c1ccc(Br)o1	PG9 Ab binder 34.7 | PG9 bind confirm 39.3 | PGV04 counter 43.5
COC(=O)Cn1cnc2c(NC(=O)c3ccccc3)ncnc21	none (no result: Arr AP2 block, hiPSC survival, ABCB6 inh 2)
CCOC(=O)c1c(NC(=O)CSc2nc3cc(Cl)ccc3c(=O)n2Cc2ccco2)sc(C(=O)N(C)C)c1C	PG9 Ab binder 50.9 | PG9 bind confirm 9.5 | PGV04 counter 22.8
O=C(Nc1ccccc1Cl)Nc1ccccc1Cl	none
COc1ccc(-c2csc(-n3ncc(C(=O)O)c3C(F)(F)F)n2)cc1	PG9 Ab binder 16 | PG9 bind confirm 22 | PGV04 counter 36
CC(=O)Nc1ccc(S(=O)(=O)Nc2nc3cc4c(cc3nc2Cl)OCCO4)cc1	PG9 Ab binder 13 | PG9 bind confirm 26 | PGV04 counter 35
Cc1ccc(-c2nn(-c3ccccc3)cc2C(=O)OCC(=O)Nc2ncc(Cl)cc2Cl)cc1	PG9 Ab binder 20.0 | PG9 bind confirm 12.2 | PGV04 counter 26.6
O=C(Nc1nc2c(Br)cc(Br)cc2c(=O)s1)C1CCC1	PG9 Ab binder 10.2 | PG9 bind confirm 17.7 | PGV04 counter 20.0
COc1cc(NC(=O)c2ccc(Cl)cc2Cl)ccc1-c1cc2ccccc2oc1=O	PG9 Ab binder 12 | PG9 bind confirm 23 | PGV04 counter 33
O=C(NCC1CCN(C(=O)C(=O)c2cc3ccccc3o2)CC1)c1ccc2c(c1)OCC2	none (no result: Arr AP2 block, hiPSC survival, ABCB6 inh 2)
O=c1[nH]c2ccccc2cc1CN(c1ccccc1)S(=O)(=O)c1ccccc1	PG9 Ab binder 18 | PG9 bind confirm 25 | PGV04 counter 27
Cc1cc(N2CCN(C(=O)OC(C)(C)C)C[C@H]2C)ccc1N1CCS(=O)(=O)CC1	none (no result: Arr AP2 block, hiPSC survival, ABCB6 inh 2)
COc1ccc(C(=O)c2ccc(OC)c(Br)c2)cc1Br	PG9 Ab binder 19 | PG9 bind confirm 12 | PGV04 counter 14
Cn1cc(Cl)c(-c2n[nH]c(=S)n2-c2ccccc2)n1	PG9 Ab binder 16 | PG9 bind confirm 15 | PGV04 counter 17
COc1ccccc1NC(=O)c1ccc(NC(=O)CSc2nncn2C)cc1	none
C[C@@H]1CNC(=O)c2c(C(=O)N3CCN(c4ccccc4)CC3)ncn21	none (no result: Arr AP2 block, hiPSC survival, ABCB6 inh 2)
COc1ccc(C=O)cc1Cn1c(=O)n(CCC(=O)NCc2ccco2)c(=O)c2sccc21	PG9 Ab binder 14.1 | PG9 bind confirm inactive | PGV04 counter 17.2
Cc1cc2ccccc2n2c(SCC(=O)Nc3ccc(S(=O)(=O)N4CCCCC4)cc3)nnc12	none

Compound activity from PubChem BioAssay.
